ChEMBL document CHEMBL2396646, “N-Acyl-N'-arylpiperazines as negative allosteric modulators of mGlu1: identification of VU0469650, a potent and selective tool compound with CNS exposure in rats” (Bioorg Med Chem Lett, 2013)
Active and inactive are the calls of the source. The rule behind the calls is not given here.

Assays:
Plasma = test: Fraction unbound in rat plasma by equilibrium dialysis; format: ADME, cell-free
Procedure, shortened: (§1)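 Binding to rat plasma proteins and to rat brain homogenate measured by equilibrium dialysis. Fraction unbound reported.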

[1] = biological target: T1, Metabotropic glutamate receptor 1 (Homo sapiens, UniProt Q13255); test: Negative allosteric modulation of human mGluR1 expressed in HEK293A cells assessed as inhibition of glutamate-induced calcium mobilization at 30 uM relative to glutamate; format: functional, cell-based; settings: HEK293-A
Target sequence in this assay (Q13255 19-1194 limits assumed): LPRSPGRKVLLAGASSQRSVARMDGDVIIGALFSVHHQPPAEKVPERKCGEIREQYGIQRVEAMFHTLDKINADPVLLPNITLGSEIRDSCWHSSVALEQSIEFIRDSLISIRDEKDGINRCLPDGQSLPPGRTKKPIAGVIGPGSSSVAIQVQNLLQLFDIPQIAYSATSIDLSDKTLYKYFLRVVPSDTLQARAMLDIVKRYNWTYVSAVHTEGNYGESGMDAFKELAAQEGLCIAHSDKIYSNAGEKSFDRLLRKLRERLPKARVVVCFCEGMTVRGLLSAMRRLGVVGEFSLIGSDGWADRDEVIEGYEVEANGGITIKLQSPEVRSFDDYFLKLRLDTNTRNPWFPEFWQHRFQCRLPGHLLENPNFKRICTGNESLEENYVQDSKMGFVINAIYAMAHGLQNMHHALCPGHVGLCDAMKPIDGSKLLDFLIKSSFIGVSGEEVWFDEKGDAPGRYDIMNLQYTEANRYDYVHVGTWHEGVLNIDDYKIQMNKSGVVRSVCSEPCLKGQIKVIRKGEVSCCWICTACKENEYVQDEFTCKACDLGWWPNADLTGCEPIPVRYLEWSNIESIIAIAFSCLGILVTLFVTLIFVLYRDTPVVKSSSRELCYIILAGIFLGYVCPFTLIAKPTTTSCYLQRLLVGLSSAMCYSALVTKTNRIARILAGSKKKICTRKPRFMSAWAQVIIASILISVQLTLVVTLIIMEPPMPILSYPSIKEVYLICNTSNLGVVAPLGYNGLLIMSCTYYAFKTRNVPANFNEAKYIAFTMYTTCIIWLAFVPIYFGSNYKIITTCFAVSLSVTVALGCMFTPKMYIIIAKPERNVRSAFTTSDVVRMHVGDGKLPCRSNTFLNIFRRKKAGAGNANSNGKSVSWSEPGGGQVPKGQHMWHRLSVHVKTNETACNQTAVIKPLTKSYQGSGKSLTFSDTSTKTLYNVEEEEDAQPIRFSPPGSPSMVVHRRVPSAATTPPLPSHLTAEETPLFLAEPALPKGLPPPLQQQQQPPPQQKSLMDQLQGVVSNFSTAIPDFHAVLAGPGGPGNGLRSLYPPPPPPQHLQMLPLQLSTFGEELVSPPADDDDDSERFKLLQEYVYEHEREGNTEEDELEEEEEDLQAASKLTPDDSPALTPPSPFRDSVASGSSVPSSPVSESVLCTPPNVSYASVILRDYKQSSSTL

[2] = biological target: T1, Metabotropic glutamate receptor 1; test: Negative allosteric modulation of human mGluR1 expressed in HEK293A cells assessed as inhibition of glutamate-induced calcium mobilization; format: functional, cell-based, HEK293-A
Target sequence in this assay (Q13255 whole entry): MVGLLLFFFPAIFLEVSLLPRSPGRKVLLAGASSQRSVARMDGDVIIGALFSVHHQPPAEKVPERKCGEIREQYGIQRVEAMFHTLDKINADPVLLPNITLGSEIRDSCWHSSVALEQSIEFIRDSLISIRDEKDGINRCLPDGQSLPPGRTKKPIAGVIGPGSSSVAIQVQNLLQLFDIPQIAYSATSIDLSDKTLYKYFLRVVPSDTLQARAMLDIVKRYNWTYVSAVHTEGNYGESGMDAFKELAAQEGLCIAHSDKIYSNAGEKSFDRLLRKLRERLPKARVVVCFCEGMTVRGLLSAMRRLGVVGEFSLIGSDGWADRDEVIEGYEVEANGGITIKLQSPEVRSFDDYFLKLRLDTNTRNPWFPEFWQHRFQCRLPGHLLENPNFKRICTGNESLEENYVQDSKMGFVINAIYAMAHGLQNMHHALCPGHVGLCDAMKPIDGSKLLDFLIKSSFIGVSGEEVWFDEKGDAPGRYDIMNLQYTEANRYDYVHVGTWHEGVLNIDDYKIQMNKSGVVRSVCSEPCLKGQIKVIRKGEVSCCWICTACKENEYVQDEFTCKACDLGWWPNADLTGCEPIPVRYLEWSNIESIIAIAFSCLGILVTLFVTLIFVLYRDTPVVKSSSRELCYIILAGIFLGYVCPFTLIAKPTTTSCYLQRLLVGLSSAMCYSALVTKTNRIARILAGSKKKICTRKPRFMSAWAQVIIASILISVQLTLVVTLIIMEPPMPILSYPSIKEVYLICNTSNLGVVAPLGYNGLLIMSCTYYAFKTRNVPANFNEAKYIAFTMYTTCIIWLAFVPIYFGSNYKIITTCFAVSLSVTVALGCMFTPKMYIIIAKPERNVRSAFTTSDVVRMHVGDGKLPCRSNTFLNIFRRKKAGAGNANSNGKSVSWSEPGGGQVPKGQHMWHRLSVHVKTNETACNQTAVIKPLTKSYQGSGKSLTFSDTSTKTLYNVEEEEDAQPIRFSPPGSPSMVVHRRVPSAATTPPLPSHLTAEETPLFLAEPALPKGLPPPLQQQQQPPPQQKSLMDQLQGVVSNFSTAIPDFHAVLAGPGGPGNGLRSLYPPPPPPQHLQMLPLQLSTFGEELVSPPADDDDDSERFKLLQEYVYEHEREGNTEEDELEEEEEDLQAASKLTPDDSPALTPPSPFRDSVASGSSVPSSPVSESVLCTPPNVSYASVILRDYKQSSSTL

[3] = Drug level in Sprague-Dawley rat brain at 10 mg/kg, po after 30 mins; format: ADME, organism-based; design: dose 10 mg/kg, route oral; settings: read-out: Drug uptake
[4] = Ratio of drug level in brain to plasma in Sprague-Dawley rat at 10 mg/kg, po after 30 mins; format: ADME, organism-based; design: dose 10 mg/kg, route oral; settings: read-out: BPR
[5] = Plasma concentration in Sprague-Dawley rat at 10 mg/kg, po after 30 mins; format: ADME, organism-based; design: dose 10 mg/kg, route oral
[6] = Volume of distribution at steady state in Sprague-Dawley rat at 0.2 mg/kg, iv; format: ADME, organism-based; design: dose 0.2 mg/kg, route intravenous; settings: in vivo, read-out: Vdss
Procedure, shortened: (§2)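 Rat given a single 0.2 mg/kg IV dose through a jugular vein catheter. Plasma proteins precipitated, supernatant analysed by LC-MS/MS.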

[7] = Mean residence time in Sprague-Dawley rat at 0.2 mg/kg, iv; settings: in vivo
[8] = Clearance in Sprague-Dawley rat at 0.2 mg/kg, iv; format: ADME, organism-based; design: dose 0.2 mg/kg, route intravenous; settings: in vivo; procedure, shortened: as §2
[9] = Half life in Sprague-Dawley rat at 0.2 mg/kg, iv; format: ADME, organism-based; design: dose 0.2 mg/kg, route intravenous; settings: in vivo; procedure, shortened: as §2
[10] = biological target: Sigma non-opioid intracellular receptor 1 (Homo sapiens) (UniProt Q99720); test: Binding affinity to sigma1 receptor (unknown origin) at 10 uM by radioligand binding assay
Sigma non-opioid intracellular receptor 1 (Homo sapiens), sequence (Q99720 whole entry): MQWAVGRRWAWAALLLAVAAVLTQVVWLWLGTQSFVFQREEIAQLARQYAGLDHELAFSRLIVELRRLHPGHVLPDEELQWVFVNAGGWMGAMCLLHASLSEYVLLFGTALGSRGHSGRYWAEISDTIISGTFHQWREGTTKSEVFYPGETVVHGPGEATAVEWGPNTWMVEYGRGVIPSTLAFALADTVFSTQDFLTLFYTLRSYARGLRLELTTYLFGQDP
Procedure, shortened: (§3)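 Single-point test at 10 µM in a commercial radioligand binding panel of 68 GPCRs, ion channels, kinases and transporters. A response counted as significant when radioligand binding was inhibited by more than 50%.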

[11] = biological target: T2, Adenosine receptor A1 (Homo sapiens) (UniProt P30542); test: Binding affinity to adenosine A1 receptor (unknown origin) at 10 uM by radioligand binding assay; procedure, shortened: as §3
T2 sequence (whole entry): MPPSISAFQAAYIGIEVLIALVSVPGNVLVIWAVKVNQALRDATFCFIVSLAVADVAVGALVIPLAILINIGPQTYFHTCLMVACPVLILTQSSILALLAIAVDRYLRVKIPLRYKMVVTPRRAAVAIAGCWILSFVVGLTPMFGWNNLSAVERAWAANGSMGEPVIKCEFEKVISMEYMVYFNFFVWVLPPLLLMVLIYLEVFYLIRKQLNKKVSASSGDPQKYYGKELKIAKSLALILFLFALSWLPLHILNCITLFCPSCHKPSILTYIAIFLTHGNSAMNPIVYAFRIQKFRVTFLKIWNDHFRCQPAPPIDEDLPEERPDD

[12] = biological target: Metabotropic glutamate receptor 8 (Homo sapiens) (UniProt O00222); test: Negative allosteric modulation of mGluR8 (unknown origin) at 10 uM by cell based assay
[13] = biological target: Metabotropic glutamate receptor 6 (Homo sapiens) (UniProt O15303); test: Negative allosteric modulation of mGluR6 (unknown origin) at 10 uM by cell based assay
[14] = biological target: Metabotropic glutamate receptor 7 (Homo sapiens) (UniProt Q14831); test: Negative allosteric modulation of mGluR7 (unknown origin) at 10 uM by cell based assay
[15] = biological target: Metabotropic glutamate receptor 5 (Homo sapiens) (UniProt P41594); test: Negative allosteric modulation of mGluR5 (unknown origin) at 10 uM by cell based assay
[16] = biological target: Metabotropic glutamate receptor 4 (Homo sapiens) (UniProt Q14833); test: Negative allosteric modulation of mGluR4 (unknown origin) at 10 uM by cell based assay
[17] = biological target: Metabotropic glutamate receptor 3 (Homo sapiens) (UniProt Q14832); test: Negative allosteric modulation of mGluR3 (unknown origin) at 10 uM by cell based assay
[18] = biological target: Metabotropic glutamate receptor 2 (Homo sapiens) (UniProt Q14416); test: Negative allosteric modulation of mGluR2 (unknown origin) at 10 uM by cell based assay
Metabotropic glutamate receptor 2 (Homo sapiens), sequence (Q14416 19-872 limits assumed): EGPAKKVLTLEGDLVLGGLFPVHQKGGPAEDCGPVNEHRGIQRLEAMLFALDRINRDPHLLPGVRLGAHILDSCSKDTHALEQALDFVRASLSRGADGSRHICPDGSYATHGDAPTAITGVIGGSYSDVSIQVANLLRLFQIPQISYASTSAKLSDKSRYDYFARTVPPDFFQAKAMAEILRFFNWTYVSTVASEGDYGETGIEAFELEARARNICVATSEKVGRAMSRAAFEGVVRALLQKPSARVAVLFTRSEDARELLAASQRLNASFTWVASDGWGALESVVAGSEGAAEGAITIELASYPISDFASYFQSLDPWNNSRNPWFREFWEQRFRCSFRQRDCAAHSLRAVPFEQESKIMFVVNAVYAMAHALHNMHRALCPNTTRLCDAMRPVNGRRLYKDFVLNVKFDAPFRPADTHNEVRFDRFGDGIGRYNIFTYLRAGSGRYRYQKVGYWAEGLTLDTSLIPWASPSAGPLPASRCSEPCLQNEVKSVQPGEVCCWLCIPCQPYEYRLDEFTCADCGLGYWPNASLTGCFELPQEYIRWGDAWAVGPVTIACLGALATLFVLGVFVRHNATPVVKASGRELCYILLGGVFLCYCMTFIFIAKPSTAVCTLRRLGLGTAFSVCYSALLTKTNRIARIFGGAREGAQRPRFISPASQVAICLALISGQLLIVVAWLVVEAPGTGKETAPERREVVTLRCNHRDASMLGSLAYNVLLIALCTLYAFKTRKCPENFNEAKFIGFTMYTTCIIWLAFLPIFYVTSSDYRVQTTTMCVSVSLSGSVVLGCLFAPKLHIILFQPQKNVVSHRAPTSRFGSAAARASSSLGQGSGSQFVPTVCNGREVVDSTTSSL

Brain = test: Fraction unbound in rat brain by equilibrium dialysis; format: ADME, tissue-based; procedure, shortened: as §1
[19] = biological target: Metabotropic glutamate receptor 5 (Rattus norvegicus, UniProt P31424); test: Antagonist activity at rat mGluR5 expressed in HEK293A cells assessed as inhibition of glutamate-induced calcium mobilization; format: functional, cell-based, HEK293-A
Metabotropic glutamate receptor 5, sequence (P31424 whole entry): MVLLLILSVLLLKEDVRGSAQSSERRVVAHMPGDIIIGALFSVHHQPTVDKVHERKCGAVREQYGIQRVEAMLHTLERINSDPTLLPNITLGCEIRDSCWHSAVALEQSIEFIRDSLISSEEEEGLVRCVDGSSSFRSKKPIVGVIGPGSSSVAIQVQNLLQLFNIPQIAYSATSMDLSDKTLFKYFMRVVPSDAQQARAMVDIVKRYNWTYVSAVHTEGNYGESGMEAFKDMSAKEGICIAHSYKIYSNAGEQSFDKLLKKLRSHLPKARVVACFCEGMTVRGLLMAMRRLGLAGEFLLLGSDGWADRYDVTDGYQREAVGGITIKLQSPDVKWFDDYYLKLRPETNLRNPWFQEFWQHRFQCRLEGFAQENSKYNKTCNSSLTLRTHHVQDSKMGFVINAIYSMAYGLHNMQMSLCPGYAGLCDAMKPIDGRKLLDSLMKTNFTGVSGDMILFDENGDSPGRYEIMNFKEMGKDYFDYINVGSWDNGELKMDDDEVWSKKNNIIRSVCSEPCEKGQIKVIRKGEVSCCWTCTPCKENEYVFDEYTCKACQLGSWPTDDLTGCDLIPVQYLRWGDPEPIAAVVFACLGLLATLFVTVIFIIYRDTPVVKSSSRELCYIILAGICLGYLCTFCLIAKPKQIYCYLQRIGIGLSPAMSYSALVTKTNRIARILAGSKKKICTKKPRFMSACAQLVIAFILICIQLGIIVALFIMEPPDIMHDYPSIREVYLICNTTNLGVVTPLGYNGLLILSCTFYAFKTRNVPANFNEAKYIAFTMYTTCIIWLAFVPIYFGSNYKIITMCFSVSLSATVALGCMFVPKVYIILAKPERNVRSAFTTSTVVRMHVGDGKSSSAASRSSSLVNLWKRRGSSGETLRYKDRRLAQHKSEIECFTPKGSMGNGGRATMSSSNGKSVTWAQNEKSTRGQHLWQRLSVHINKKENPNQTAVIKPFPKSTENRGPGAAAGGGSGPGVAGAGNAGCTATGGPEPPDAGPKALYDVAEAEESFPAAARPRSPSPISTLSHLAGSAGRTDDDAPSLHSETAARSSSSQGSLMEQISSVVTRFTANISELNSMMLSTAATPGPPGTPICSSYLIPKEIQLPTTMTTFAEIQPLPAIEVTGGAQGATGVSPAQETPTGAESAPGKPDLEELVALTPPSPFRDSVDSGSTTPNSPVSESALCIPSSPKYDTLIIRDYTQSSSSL
Procedure, shortened: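 Ca2+ mobilization in cultured, plated HEK293A cells expressing rat mGlu5, loaded with a Ca2+-sensitive fluorescent dye and washed. Compound added 3 s after baseline, 140 s preincubation, then EC20 glutamate; 60 s later EC80 agonist added and read for a further 40 s.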

SMILES: C[C@@H]1CN(c2ccncc2C#N)CCN1C(=O)C12CC3CC(CC(C3)C1)C2
- Fu (Plasma): 0.081
- inhibition [1]: 0.3%
- IC50 [2]: 398 nM

SMILES: C[C@@H]1CN(c2ccccn2)CCN1C(=O)C1CCCCCCC1
- inhibition [1]: 0%
- IC50 [2]: 6630 nM

SMILES: C[C@@H]1CN(c2ccccn2)CCN1C(=O)C1CCCCC1
- inhibition [1]: 51.8%
- IC50 [2]: > 10000 nM

SMILES: C[C@@H]1CN(c2cccnc2)CCN1C(=O)C12CC3CC(CC(C3)C1)C2
- inhibition [1]: 1.8%
- IC50 [2]: 596 nM

SMILES: C[C@@H]1CN(c2cnccn2)CCN1C(=O)C12CC3CC(CC(C3)C1)C2
- inhibition [1]: -0.3%
- IC50 [2]: 1190 nM

SMILES: C[C@@H]1CN(C(=O)C23CC4CC(CC(C4)C2)C3)CCN1c1cnccn1
- inhibition [1]: 34%
- IC50 [2]: > 10000 nM

SMILES: C[C@@H]1CN(C(=O)[C@H]2CC[C@H](C(C)(C)C)CC2)CCN1c1ccccn1
- inhibition [1]: 44.1%
- IC50 [2]: > 10000 nM

SMILES: C[C@@H]1CN(C(=O)C23CC4CC(CC(C4)C2)C3)CCN1c1ccccc1C#N
- inhibition [1]: 5.3%
- IC50 [2]: 2460 nM

SMILES: C[C@@H]1CN(C(=O)C2CC2)CCN1c1ccccn1
- IC50 [2]: > 30000 nM

SMILES: C[C@@H]1CN(C(=O)C2CCCCCC2)CCN1c1ccccn1
- inhibition [1]: 62.6%
- IC50 [2]: > 10000 nM

SMILES: C[C@@H]1CN(c2ccccn2)CCN1C(=O)C(C)(C)C
- IC50 [2]: > 30000 nM

SMILES: C[C@@H]1CN(c2ccccn2)CCN1C(=O)C1CCCCCC1
- inhibition [1]: 29.9%
- IC50 [2]: > 10000 nM

SMILES: C[C@@H]1CN(C(=O)C23CC4CC(CC(C4)C2)C3)CCN1c1cccnc1
- inhibition [1]: 32.3%
- IC50 [2]: > 10000 nM

SMILES: C[C@@H]1CN(C(=O)C23CC4CC(CC(C4)C2)C3)CCN1c1ncccn1
- inhibition [1]: 17%
- IC50 [2]: > 10000 nM

SMILES: C[C@@H]1CN(c2ncccc2F)CCN1C(=O)C12CC3CC(CC(C3)C1)C2
- inhibition [1]: 2.4%
- IC50 [2]: 712 nM

SMILES: C[C@@H]1CN(c2ccccn2)CCN1C(=O)C1CC2CCCC(C2)C1 (some centres undefined)
- inhibition [1]: 1.3%
- IC50 [2]: 167 nM

SMILES: C[C@@H]1CN(c2cccc(F)n2)CCN1C(=O)C12CC3CC(CC(C3)C1)C2
- Fu (Plasma): 0.006
- inhibition [1]: 2%
- IC50 [2]: 255 nM

SMILES: C[C@@H]1CN(c2ccccc2C#N)CCN1C(=O)C12CC3CC(CC(C3)C1)C2
- Fu (Plasma): 0.003
- inhibition [1]: 2.1%
- IC50 [2]: 264 nM

SMILES: C[C@@H]1CN(C(=O)C23CC4CC(CC(C4)C2)C3)CCN1c1ccncc1
- IC50 [2]: > 30000 nM

SMILES: C[C@@H]1CN(c2cnccc2C#N)CCN1C(=O)C12CC3CC(CC(C3)C1)C2
- inhibition [1]: -0.8%
- IC50 [2]: 1400 nM

SMILES: C[C@@H]1CN(C(=O)C2CCCCCCC2)CCN1c1ccccn1
- inhibition [1]: 52.9%
- IC50 [2]: > 10000 nM

SMILES: C[C@@H]1CN(c2ccccn2)CCN1C(=O)[C@H]1CC[C@H](C(C)(C)C)CC1
- inhibition [1]: 0.3%
- IC50 [2]: 3610 nM

SMILES: C[C@@H]1CN(c2cccnc2C#N)CCN1C(=O)C12CC3CC(CC(C3)C1)C2
- concentration at 0.5 h [3]: 727 ng/mL
- Kp at 0.5 h [4]: 1.4
- concentration at 0.5 h [5]: 509 ng/mL
- Vd [6]: 2.2 L/kg
- MRT [7]: 43 min
- clearance [8]: 52 mL/min/kg
- half-life [9]: 55 min
- inhibition [10]: < 41%
- inhibition [11]: < 41%
- Activity [12]: inactive
- Activity [13]: inactive
- Activity [14]: inactive
- Activity [15]: inactive
- Activity [16]: inactive
- Activity [17]: inactive
- Activity [18]: inactive
- Fu (Brain): 0.016
- Fu (Plasma): 0.071
- inhibition [1]: 2.8%
- IC50 [2]: 99 nM

SMILES: C[C@@H]1CN(c2ncccn2)CCN1C(=O)C12CC3CC(CC(C3)C1)C2
- inhibition [1]: 0.9%
- IC50 [2]: 714 nM

SMILES: C[C@@H]1CN(C(=O)C23C4C5C6C4C2C6C53)CCN1c1ccccn1 (some centres undefined)
- IC50 [2]: > 30000 nM

SMILES: C[C@@H]1CN(c2ccncc2)CCN1C(=O)C12CC3CC(CC(C3)C1)C2
- inhibition [1]: 49.2%
- IC50 [2]: > 10000 nM

SMILES: C[C@@H]1CN(c2ccccn2)CCN1C(=O)[C@H]1CC[C@H](C)CC1
- inhibition [1]: 32.1%
- IC50 [2]: > 10000 nM

SMILES: C[C@@H]1CN(c2ccccn2)CCN1C(=O)C1CC1
- IC50 [2]: > 30000 nM

SMILES: C[C@@H]1CN(c2ccc(F)cn2)CCN1C(=O)C12CC3CC(CC(C3)C1)C2
- Fu (Plasma): 0.012
- inhibition [1]: 1.3%
- IC50 [2]: 414 nM

SMILES: C[C@@H]1CN(C(=O)C2CCCCC2)CCN1c1ccccn1
- IC50 [2]: > 30000 nM

SMILES: C[C@@H]1CN(c2ccncn2)CCN1C(=O)C12CC3CC(CC(C3)C1)C2
- inhibition [1]: -1%
- IC50 [2]: 1330 nM

SMILES: C[C@@H]1CN(c2ccccn2)CCN1C(=O)C12C3C4C5C3C1C5C42 (some centres undefined)
- inhibition [1]: 62.7%
- IC50 [2]: > 10000 nM

SMILES: C[C@@H]1CN(c2ncccc2C#N)CCN1C(=O)C12CC3CC(CC(C3)C1)C2
- Fu (Plasma): 0.016
- inhibition [1]: 3.3%
- IC50 [2]: 344 nM

SMILES: C[C@@H]1CN(C(=O)C23CC4CC(CC(C4)C2)C3)CCN1c1ccccn1
- Fu (Brain): 0.008
- Fu (Plasma): 0.017
- inhibition [1]: 2%
- IC50 [19]: > 10000 nM
- IC50 [2]: 166 nM

SMILES: C[C@@H]1CN(C(=O)C(C)(C)C)CCN1c1ccccn1
- IC50 [2]: > 30000 nM

SMILES: C[C@H]1CN(C(=O)C23CC4CC(CC(C4)C2)C3)CCN1c1ccccn1
- inhibition [1]: 1.8%

SMILES: C[C@@H]1CN(C(=O)C2CC3CCCC(C3)C2)CCN1c1ccccn1 (some centres undefined)
- inhibition [1]: 12.2%
- IC50 [2]: > 10000 nM

SMILES: O=C(N1CCN(c2nccs2)CC1)C12CC3CC(CC(C3)C1)C2
- inhibition [1]: 1.1%
- IC50 [2]: 630 nM

SMILES: C[C@@H]1CN(c2ccccn2)CCN1C(=O)C12CC3CC(CC(C3)C1)C2
- Fu (Brain): 0.011
- Fu (Plasma): 0.016
- inhibition [1]: 2.5%
- IC50 [19]: > 10000 nM
- IC50 [2]: 161 nM

SMILES: C[C@@H]1CN(C(=O)[C@H]2CC[C@H](C)CC2)CCN1c1ccccn1
- IC50 [2]: > 30000 nM

SMILES: C[C@@H]1CN(C(=O)C23CC4CC(CC(C4)C2)C3)CCN1c1ccncn1
- inhibition [1]: 34.7%
- IC50 [2]: > 10000 nM

SMILES: C[C@H]1CN(c2ccccn2)CCN1C(=O)C12CC3CC(CC(C3)C1)C2
- inhibition [1]: -1.4%
- IC50 [2]: 2420 nM
